Calls of active or inactive are those of the source. The calls are words filed in the database; no cut-off is given here.
Assays:
MCF7 [1] = test: Cytotoxicity against human MCF7 cells assessed inhibition of cell proliferation measured for 24 hrs by MTT assay; assay type: functional, cell-based; settings: MCF7, 24 h
In short: (§1)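 MTT read-out of proliferation after 24 h exposure; MCF-7 breast cancer cells alongside noncancerous human embryonic kidney HEK-293 cells. IC50 in μM taken as the average ± SD of three individual experiments.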

HEK293 = test: Cytotoxicity against HEK293 cells assessed inhibition of cell proliferation measured after 24 hrs by MTT assay; assay type: toxicity, cell-based; settings: human, hek293, 24 h; in short: as §1
MCF7 [2] = test: Induction of intracellular ROS generation in human MCF7 cells at 10 uM incubated for 24 hrs by DCFDA staining based fluorescence microscopic analysis; assay type: functional, cell-based
In short: (§2)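 DCFDA-loaded MCF-7 cells imaged by fluorescence microscopy at 20× for qualitative ROS signal. Cisplatin serves as standard. Images represent three experiments. Scale bar 150 μm.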

MCF7 [3] = test: Induction of ROS production in human MCF7 cells assessed as increase in ROS level at 10 uM incubated for 24 hrs by DCFH-DA staining based flow cytometry analysis; assay type: functional, cell-based
In short: (§3)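 Intracellular ROS measured with the H2DCFDA probe. Esterase-deacetylated dye is oxidised to fluorescent DCF (ex 498/em 522 nm). Flow cytometry gave the percentage of ROS-positive MCF-7 cells against untreated control, with cisplatin (5 μM) as positive control. Mean ± SD of three independent investigations.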

MCF7 [4] = test: Induction of apoptosis in human MCF7 cells assessed as increase in early apoptotic cells at 10 uM incubated for 24 hrs by acridine orange/EtBr staining based fluorescence microscopic analysis; assay type: functional, cell-based
In short: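 Acridine orange/ethidium bromide dual staining of MCF-7 cells, with cisplatin (5 μM) as reference. Fluorescence microscopy classified cells as live (green nuclei), early apoptotic, late apoptotic or necrotic (orange-red nuclei). Images represent three independent experiments.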

Mitochondrial membrane [5] = test: Induction of mitochondrial membrane potential loss in human MCF7 cells assessed as increase in fluorescence intensity at 10 uM measured for 24 hrs by rhodamine-123 dye based flow cytometry analysis
In short: (§4)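 MCF-7 cells stained with rhodamine-123. Flow cytometry gave the percentage of cells with mitochondrial membrane potential loss against the untreated basal control. Mean ± SD of three independent investigations.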

Mitochondrial membrane [6] = test: Induction of mitochondrial membrane potential loss in human MCF7 cells assessed as increase in fluorescence intensity at 10 uM measured for 24 hrs by rhodamine-123 dye based flow cytometry analysis (reference value: 8%); in short: as §4
MCF7 [7] = test: Induction of apoptosis in human MCF7 cells assessed as increase in Bax mRNA expression at 10 uM measured for 24 hrs bt RT-PCR analysis; assay type: functional, cell-based
In short: (§5)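 mRNA levels of Bax, Bad (pro-apoptotic) and Bcl-2 (anti-apoptotic) measured in treated MCF-7 cells relative to untreated control. Mean ± SD of three independent studies.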

MCF7 [8] = test: Induction of apoptosis in human MCF7 cells assessed as increase in Bad mRNA expression at 10 uM measured for 24 hrs bt RT-PCR analysis; assay type: functional, cell-based; in short: as §5
MCF7 [9] = test: Induction of apoptosis in human MCF7 cells assessed as decrease in Bcl-2 mRNA expression at 10 uM measured for 24 hrs bt RT-PCR analysis; assay type: functional, cell-based; in short: as §5
MCF7 [10] = test: Induction of DNA fragmentation in human MCF7 cells assessed as increase in condensed nuclei at 10 uM measured for 24 hrs by DAPI staining based fluorescence microscopic analysis; assay type: functional, cell-based
In short: (§6)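 MCF-7 nuclei stained with DAPI after exposure, with cisplatin (5 μM) as reference. Fluorescence microscopy scored condensed and fragmented nuclei. Images represent three individual experiments. Scale bar 150 μm.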

MCF7 [11] = test: Induction of DNA fragmentation in human MCF7 cells assessed as increase in fragmented nuclei at 10 uM measured for 24 hrs by DAPI staining based fluorescence microscopic analysis; assay type: functional, cell-based; in short: as §6
[12] = Drug localization in cytoplasm of human MCF7 cells assessed as increase in red fluorescence at 10 uM incubated for 24 hrs by DAPI staining based confocal fluorescence microscopic analysis; assay type: ADME, subcellular; settings: mcf7, 24 h
[13] = Drug localization in nucleus of human MCF7 cells assessed as increase in red fluorescence at 10 uM incubated for 24 hrs by DAPI staining based confocal fluorescence microscopic analysis; assay type: ADME, subcellular; settings: mcf7, 24 h
MCF7 [14] = test: Induction of intracellular ROS generation in human MCF7 cells at 12 uM incubated for 24 hrs by DCFDA staining based fluorescence microscopic analysis; assay type: functional, cell-based; in short: as §2
MCF7 [15] = test: Induction of ROS production in human MCF7 cells assessed as increase in ROS level at 12 uM incubated for 24 hrs by DCFH-DA staining based flow cytometry analysis; assay type: functional, cell-based; in short: as §3
Mitochondrial membrane [16] = test: Induction of mitochondrial membrane potential loss in human MCF7 cells assessed as increase in fluorescence intensity at 12 uM measured for 24 hrs by rhodamine-123 dye based flow cytometry analysis; in short: as §4
Mitochondrial membrane [17] = test: Induction of mitochondrial membrane potential loss in human MCF7 cells assessed as increase in fluorescence intensity at 12 uM measured for 24 hrs by rhodamine-123 dye based flow cytometry analysis (reference value: 8%); in short: as §4
MCF7 [18] = test: Induction of apoptosis in human MCF7 cells assessed as increase in Bax mRNA expression at 12 uM measured for 24 hrs bt RT-PCR analysis; assay type: functional, cell-based; in short: as §5
MCF7 [19] = test: Induction of apoptosis in human MCF7 cells assessed as increase in Bad mRNA expression at 12 uM measured for 24 hrs bt RT-PCR analysis; assay type: functional, cell-based; in short: as §5
MCF7 [20] = test: Induction of apoptosis in human MCF7 cells assessed as decrease in Bcl-2 mRNA expression at 12 uM measured for 24 hrs bt RT-PCR analysis; assay type: functional, cell-based; in short: as §5
MCF7 [21] = test: Induction of DNA fragmentation in human MCF7 cells assessed as increase in condensed nuclei at 12 uM measured for 24 hrs by DAPI staining based fluorescence microscopic analysis; assay type: functional, cell-based; in short: as §6
MCF7 [22] = test: Induction of DNA fragmentation in human MCF7 cells assessed as increase in fragmented nuclei at 12 uM measured for 24 hrs by DAPI staining based fluorescence microscopic analysis; assay type: functional, cell-based; in short: as §6
[23] = Drug localization in human MCF7 cells at 12 uM incubated for 24 hrs by DAPI staining based confocal fluorescence microscopic analysis; assay type: ADME, cell-based; settings: mcf7, 24 h
MCF7 [24] = test: Induction of apoptosis in human MCF7 cells assessed as increase in number of necrotic cells at 12 uM incubated for 24 hrs by acridine orange/EtBr staining based fluorescence microscopic analysis
MCF7 [25] = test: Induction of apoptosis in human MCF7 cells assessed as increase in number of late apoptotic cells at 12 uM incubated for 24 hrs by acridine orange/EtBr staining based fluorescence microscopic analysis

For `N#Cc1ccc(Oc2nc3ccccc3cc2-c2n[nH]nc2C(N)=O)cc1`, the IC50 (MCF7 [1]) was 10 µM, the Activity (HEK293) was “Non-Toxic” and the Activity (MCF7 [2]) was “Active”. For the same molecule, the Activity (MCF7 [3]) was “Active”, the Activity (MCF7 [4]) was “Active” and the Activity (Mitochondrial membrane [5]) was “Active”. The Activity (Mitochondrial membrane [6]) was 23%, the Activity (MCF7 [7]) was “Active” and the Activity (MCF7 [8]) was “Active”. The Activity (MCF7 [9]) was “Active”, the Activity (MCF7 [10]) was “Active” and the Activity (MCF7 [11]) was “Active”. For the same molecule, the Drug uptake [12] was “Active” and the Drug uptake [13] was “Active”.
Molecule `CCOC(=O)c1n[nH]nc1-c1cc2cc(C)c(C)cc2nc1Oc1ccc(C#N)cc1` has an IC50 (MCF7 [1]) of 65 µM.
With `CCOC(=O)c1n[nH]nc1-c1cc2ccc(C)cc2nc1Oc1ccc(I)cc1` the IC50 (MCF7 [1]) was 20 µM.
With `CCOC(=O)c1n[nH]nc1-c1cc2ccc(C)cc2nc1Oc1ccc(C#N)cc1` the IC50 (MCF7 [1]) was 19 µM.
`NC(=O)c1n[nH]nc1-c1cc2ccccc2nc1Oc1ccc(I)cc1` showed an IC50 (MCF7 [1]) of 17.5 µM.
In the case of `CCOC(=O)c1n[nH]nc1-c1cc2ccccc2nc1Oc1ccccc1`, the IC50 (MCF7 [1]) is reported as 90 µM.
Work on `CCOC(=O)c1n[nH]nc1-c1cc2ccccc2nc1Oc1ccc(C)cc1` yielded an IC50 (MCF7 [1]) of 53 µM.
Work on `Cc1ccc(Oc2nc3ccccc3cc2-c2n[nH]nc2C(N)=O)cc1` yielded an IC50 (MCF7 [1]) of 62.5 µM.
For `NC(=O)c1n[nH]nc1-c1cc2ccccc2nc1Oc1ccc(Br)cc1`, the IC50 (MCF7 [1]) was 12 µM, the Activity (HEK293) was “Non-Toxic” and the Activity (MCF7 [14]) was “Active”. For the same molecule, the Activity (MCF7 [15]) was “Active”, the Activity (Mitochondrial membrane [16]) was “Active” and the Activity (Mitochondrial membrane [17]) was 14%. The Activity (MCF7 [18]) was “Active”, the Activity (MCF7 [19]) was “Active” and the Activity (MCF7 [20]) was “Active”. For the same molecule, the Activity (MCF7 [21]) was “Active”, the Activity (MCF7 [22]) was “Active” and the Drug uptake [23] was “Not Active”. For the same molecule, the Activity (MCF7 [24]) was “Active” and the Activity (MCF7 [25]) was “Active”.
Molecule `CCOC(=O)c1n[nH]nc1-c1cc2ccc(C)cc2nc1Oc1ccc(C)cc1` has an IC50 (MCF7 [1]) of 42.5 µM.

Reference: ChEMBL document CHEMBL6071208, “Promoting Apoptosis in MCF-7 Cells via ROS Generation by Quinolino-triazoles Derived from One-Pot Telescopic Synthesis” (ACS Med Chem Lett, 2024)
